From PubChem
APJ ag: agonists of human APJ apelin receptor | CHO-K1 APJ PathHunter beta-arrestin, luminescence; 0% DMSO wells, 100% apelin | activation, % at 20 µM | 330,000 tested, 0.11% active;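 active = activation more than six SD over the plate average, tested at 20 µM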
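Incubation: overnight seeding, 90 min compound at 25 °C, 1 h detection; test system: PathHunter CHO-K1 APJ (AGTRL-1) beta-arrestin reporter cells; amount: 1000 cells/well; doses: one dose, 20 µM compound, 1% DMSO; measured by: beta-gal luminescence; measure: agonist-driven arrestin binding to APJ; benchmarks: negative DMSO alone, positive Apelin-13 at 10 nM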
m5-HT2A agonist: activates the mouse 5-HT2A serotonin receptor; activation, % at 7.6 µM; CHO-K1 mHTR2A beta-arrestin complementation, luminescence; percent of 30 µM serotonin response; AID 624169; 360,000 tested, 0.66% active;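 active = activation above a run cutoff, the mean activation of all tested compounds plus 3 SD, cut at about 14% in these data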
APJ antagonist: antagonists of human APJ apelin receptor; P35414; CHO-K1 APJ beta-arrestin complementation, luminescence; inhibition, % at 20 µM; 330,000 tested, 0.32% active;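 active = inhibition above about 40% at 20 µM, limit read from the data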;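 also: cells challenged with 10 nM apelin-13 agonist together with compound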
CCR6 antag: antagonists of human CCR6 receptor; CHO-K1 CCR6 PathHunter beta-arrestin, luminescence, CCL20-stimulated; AID 493098; P51684; inhibition, % at 20 µM; 340,000 tested, 0.49% active;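 active = compounds whose inhibition of the agonist-driven luminescence signal at 20 µM reaches about 50%, limit read from the data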;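 also: cells stimulated with CCL20 at 14 nM final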
CXCR6 block: CXCR6 (human) receptor inhibition. O00574. CHO-K1 PathHunter CXCR6 beta-arrestin, luminescence. inhibition, % at 20 µM. 360,000 tested, 0.36% active; in the data active = inhibition above about 34%, passing the limit was not always enough;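 also: antagonist mode with CXCL16 agonist at 10 nM final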
Target sequence (O00574 whole entry, looked up): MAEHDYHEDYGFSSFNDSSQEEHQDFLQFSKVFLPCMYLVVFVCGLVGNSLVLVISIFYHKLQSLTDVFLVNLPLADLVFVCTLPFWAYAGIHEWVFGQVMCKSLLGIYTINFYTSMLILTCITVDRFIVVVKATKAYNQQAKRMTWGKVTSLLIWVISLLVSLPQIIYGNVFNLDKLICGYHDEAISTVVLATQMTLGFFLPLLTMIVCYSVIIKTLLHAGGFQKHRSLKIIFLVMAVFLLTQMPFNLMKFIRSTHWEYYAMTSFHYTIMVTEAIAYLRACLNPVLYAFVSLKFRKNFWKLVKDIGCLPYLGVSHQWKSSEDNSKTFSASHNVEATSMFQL
EBI2 antag: antagonists of human EBI2 receptor; 360,000 tested, 0.81% active; inhibition, % at 5 µM; P32249; EBI2 beta-arrestin recruitment, luminescence, 7a,25-OHC stimulated; in the data active = inhibition above about 38%;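 also: enzyme fragment complementation signal reports receptor beta-arrestin coupling in cells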
APJ ag conf: APJ receptor agonism confirmation | 310 tested, 10% active | shares compounds with APJ ag | AID 2764 | CHO-K1 APJ PathHunter beta-arrestin, luminescence | activation, % at 20 µM;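 active = activation above 40%, taking the highest of four retests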
OPRM1 ag: counter-screen for mouse HTR2A agonists: human mu opioid receptor agonists; shares compounds with m5-HT2A agonist; U2OS OPRM1 beta-arrestin PathHunter, luminescence; DMSO 0%, DAMGO 9.3 µM 100%; activation, % at 9.3 µM; 2,300 tested, 5.3% active;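 active = mean activation above the mean of DMSO-only wells plus 3 SD, cut at about 0.5% in these data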
m5-HT2A ag conf: confirmation of mouse HTR2A serotonin receptor agonists. shares compounds with m5-HT2A agonist. CHO-K1 PathHunter beta-arrestin recruitment, luminescence; DMSO 0%, 30 µM serotonin 100%. activation, % at 7.6 µM. 2,300 tested, 19% active;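 active = mean activation across triplicates above the hit threshold derived in the original primary screen, cut at about 15% in these data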
A number is an active result; – = inactive; · = no result shown. In the library only some 2.1% were active in any assay of this set; here they are far more common.

SMILES | APJ ag | m5-HT2A agonist | APJ antagonist | CCR6 antag | CXCR6 block | EBI2 antag | APJ ag conf | others
COc1ccc(/C(N)=N/OC(=O)c2cccs2)cc1OC | 18.1 | – | – | – | – | – | –
CC(C)(C)OC(=O)NCCCCCc1cn([C@@H](CO)C(=O)NCCCCCCCCCCC(=O)N2CCN(C(=O)OC(C)(C)C)CC2)nn1 | 45 | 15 | – | – | – | – | 52 | OPRM1 ag=–;m5-HT2A ag conf=19
CCOC(=O)c1ccc(NC(=S)N(CCN2CCCCCC2)Cc2ccco2)cc1 | – | – | – | – | – | – | ·
COc1ccc(-c2oc(NC(=O)CSc3nncn3C)c(C#N)c2-c2ccc(OC)cc2)cc1 | – | – | – | – | – | – | ·
CCOc1ncccc1C(=O)Nc1cc(S(=O)(=O)N2CCCCC2)ccc1OC | 25 | – | – | – | – | – | –
COc1ccc(CN(C)C[C@H]2OCCCC[C@H](C)Oc3ccc(NC(=O)CCC(F)(F)F)cc3C(=O)N([C@@H](C)CO)C[C@@H]2C)cc1 | · | – | · | · | – | – | ·
Cc1ccc(/C=N/NC(=O)CSc2nnc(-c3ccc(Cl)cc3)n2-c2ccc(Cl)cc2)o1 | 28.0 | – | – | – | – | – | 163.3
CCCCN(C)CCn1c(=S)[nH]c2cc(OCC)c(OCC)cc2c1=O | 54 | – | – | – | – | – | –
CCOC(=O)C1(C)CCCCCN1C(=O)c1ccc(Cl)nc1 (stereo not given) | · | – | · | · | – | – | ·
CCOC(=O)c1ccc(NC(=O)CNC(=O)c2ccccc2)cc1 | – | – | – | – | – | – | ·
COC(=O)Cc1ccc(NC(=O)c2ccc3c(c2)C(=O)N(CC2CCCO2)C3=O)cc1 (stereo not given) | – | – | – | – | – | – | ·
CC(Oc1ccccc1)C(=O)N1CCN(c2ccc(N3CCCCCC3)nn2)CC1 (stereo not given) | – | – | – | – | – | – | ·
O=C1CCCC(=O)N1c1ccc(O)cc1 | – | – | – | – | – | – | ·
CCOc1cccc(C(=O)Nc2ccc(NC(=O)c3cc4ccccc4o3)c(OC)c2)c1 | 20.2 | – | – | – | – | – | –
Cc1ccc(S(=O)(=O)N2C(=O)CCC2C(=O)O/N=C(\N)c2cccc([N+](=O)[O-])c2)cc1 (stereo not given) | 37.3 | – | – | – | – | – | –
O=C(Nc1ccc(F)cc1)Nc1cccc(Br)c1 | – | – | – | – | – | – | ·
Cc1ccc(S(=O)(=O)NCC(=O)OCC(=O)N(C)C2CCCCC2)cc1 | – | – | – | – | – | – | ·
Oc1ccc(/C=N/Nc2ccnc3cc(Cl)ccc23)cc1O | 15.3 | – | – | – | – | – | –
CSc1ccc(C(=O)C2CCCN(C(=O)c3ccc4c(c3)no[n+]4[O-])C2)cc1 (stereo not given) | 18 | – | – | – | – | – | 44
CCc1ccc(CN2CCN(c3ncccn3)CC2)cc1 | – | – | – | – | – | – | ·
Cc1cc(Cl)n2c(nc3ccccc32)c1C#N | · | – | · | – | – | – | ·
Cn1c(C(C#N)C(=O)Cc2cccc3ccccc23)nc2ccccc21 (stereo not given) | – | – | – | – | – | – | ·
COc1cc(-c2cc(=O)c3c(O)c(OC)c(OC)c(O)c3o2)ccc1O | 28.5 | – | – | – | – | – | –
N#Cc1cc2cc3ccccc3nc2n2c(=O)c3ccccc3nc12 | 14.6 | – | – | – | – | – | –
Cc1ccc(-c2ccc(/C=C3\C(=O)ON=C3c3ccccc3)o2)c([N+](=O)[O-])c1 | 16 | – | – | 62 | – | – | –
SMILES | APJ ag | m5-HT2A agonist | APJ antagonist | CCR6 antag | CXCR6 block | EBI2 antag | APJ ag conf | others
O=C(COC(=O)c1ccco1)Nc1cc(S(=O)(=O)N2CCCCC2)ccc1Cl | – | – | – | – | – | – | ·
COc1cc(/C=C/C(=O)N2C(=O)c3cccc(N)c3C2=O)cc(OC)c1OC | – | – | – | – | – | – | ·
O=C(Nc1ccccc1N1CCOCC1)c1ccc([N+](=O)[O-])s1 | 10.2 | – | – | – | – | – | –
O=C1NC(=O)C(CC(=O)N(Cc2cccs2)C2(C(=O)NC3CCCC3)CCCCC2)N1 (stereo not given) | – | – | – | – | – | – | ·
O=C1C=C(O)CC(c2ccc(Cl)cc2)C1 (stereo not given) | – | – | – | – | – | – | ·
CCOc1ccc(NCC(=O)N/N=C/C=C/c2ccccc2)cc1 | – | – | – | – | – | – | ·
COc1cccc(N2CCN(c3ncnc4c3cnn4-c3ccc(C)cc3C)CC2)c1 | 16 | 15 | – | – | – | – | – | OPRM1 ag=3.0;m5-HT2A ag conf=–
COC(=O)[C@]1(Cc2ccccc2)N[C@H](CN(C)C(=O)Nc2ccc(OC)cc2)[C@@H]2C(=O)N(Cc3ccccc3)C(=O)[C@@H]21 | 12 | – | – | – | – | – | –
Cc1ccccc1NS(=O)(=O)c1ccc(C(=O)NCC(c2ccco2)N(C)C)cc1 (stereo not given) | – | – | – | – | – | – | ·
CC(=O)Nc1ccc(NC(=O)c2cc(-c3cc(F)ccc3OCC3CCCO3)n[nH]2)cc1 (stereo not given) | · | – | · | · | – | – | ·
O=C(COC(=O)c1ccc2ncsc2c1)Nc1ccc(OC(F)(F)F)cc1 | 18 | – | – | – | – | – | –
COc1ccc(S(=O)(=O)NC(=O)C2(C)CCN2C(=O)Cc2ccc(-c3ccccc3)cc2)cc1 (stereo not given) | · | – | · | · | – | – | ·
Cc1ccc(S(=O)(=O)Nc2nc(-c3ccccc3)cs2)cc1 | 30.3 | – | – | – | – | – | 55.2
Cc1[nH]c2ccccc2c1C(=O)COC(=O)C1CC(O)CN1S(=O)(=O)c1ccc(Cl)cc1 (stereo not given) | 28 | 15 | – | – | – | – | – | OPRM1 ag=–;m5-HT2A ag conf=–
C=CCSc1nc(O)c(CC)c(=O)n1C(C)CC (stereo not given) | 76.3 | – | – | – | – | – | 49.1
CCCCc1ccc(NC(=O)COc2ccc(C(=O)Nc3ccccc3OCC)cc2)cc1 | 36 | – | – | – | – | – | –
N/C(=N\OC(=O)c1cccc(F)c1)c1cccc([N+](=O)[O-])c1 | 15 | – | – | – | – | – | –
